Measured values gathered from unrelated publications.
Compare with care: the assays were run in different laboratories.
Target: Tyrosine-protein kinase ABL2 (ABL2, Homo sapiens, UniProt P42684)

SMILES	test	setting	quantity	value
Cn1cc(Cl)c2c(Oc3c(F)cc(Nc4cc(Cl)nc(N)n4)cc3F)ccnc21	cell-free assay, competition with immobilised ligand	0.1 µM	remaining binding	99%
O=C1NC(=O)c2cc(Nc3ccc(F)cc3)c(Nc3ccc(F)cc3)cc21	cell-free assay	0.5 µM	remaining signal	89.6%
CC(C)(O)[C@H]1CC[C@H](Nc2ccc3ncc(-c4cccc(C(F)(F)F)c4)n3n2)CC1	enzyme activity, inhibitor	1 µM	remaining activity	76.5%
O=C(Nc1ccc(Oc2ccc(F)cc2)cc1)N1CCc2ncccc2[C@H]1c1ccc(F)cc1	cell-free assay, competition with immobilised ligand	1 µM	remaining binding	88%
CCCS(=O)(=O)Nc1ccc(F)c(C(=O)c2c[nH]c3ncc(-c4ccc(Cl)cc4)cc23)c1F	enzyme activity, inhibitor	1 µM	inhibition	< 20%
COc1cc2ncnc(Nc3ccc(Oc4ccccc4)cc3C)c2cc1OC	enzyme activity, inhibitor	1 µM	inhibition	16%
Cc1ccc(NC(=O)c2ccc(C)c(C(F)(F)F)c2)cc1C#Cc1nn(C2CCC(O)CC2)c2ncnc(N)c12 (stereo not shown)	cell-free assay	10 µM	remaining signal	0%
CCN(CC)CCNC(=O)c1c(C)[nH]c(/C=C2\C(=O)Nc3ccc(F)cc32)c1C	binding, competition with immobilised ligand	10 µM	inhibition	77%
CNC(=O)c1cc(Oc2ccc(NC(=O)Nc3ccc(Cl)c(C(F)(F)F)c3)cc2)ccn1	enzyme activity, inhibitor	0.3 µM	inhibition	11%
CC/C(=N\NC(=O)NCc1cccc(O)c1)c1ccc(O)c(C)c1O	enzyme activity, inhibitor	0.1 µM	inhibition	-0.2%
CCCOc1ccc(OC)c(F)c1C(=O)c1ccc(C(=O)N[C@@H]2CNC[C@H]2NC(=O)c2ccc3[nH]ncc3c2)cc1	enzyme activity, inhibitor	10 µM	remaining activity	89%
Nc1ncnc2occ(-c3ccc(NC(=O)Nc4cc(C(F)(F)F)ccc4F)cc3)c12	cell-free assay, inhibitor	20 µM	remaining signal	0.65%
C=CC(=O)Nc1cc(Nc2nccc(Nc3cc(Cl)c(F)cc3C(C)(C)O)n2)c(OC)cc1N1CC[C@@H](N(C)C)C1	enzyme activity, inhibitor	1 µM	inhibition	18%
O=C(Nc1cnn(-c2csc(C(=O)NC3COC3)c2)c1)Nc1ccccc1Cl	enzyme activity, inhibitor	5 µM	remaining activity	92.7%
COc1cc(-c2cn(C3CCc4ccccc4N(CC(F)(F)F)C3=O)nn2)ccc1-n1ccc(C)n1 (stereo not shown)	cell-free assay, competition with immobilised ligand	1 µM	remaining binding	100%
Clc1ccc(Nc2nnc(Cc3ccncc3)c3ccccc23)cc1	cell-free assay	0.5 µM	remaining signal	101%
CN(C(=O)c1ccccc1)c1cc(N(C)c2ccc3c(c2)CCc2ccc(C(=O)NCCN4CCOCC4)cc2C3=O)ccc1F	cell-free assay, competition with immobilised ligand	1 µM	remaining binding	100%
CC(C)(C)c1nc2c(s1)c1nc(N)ncc1c1ccc(NS(=O)(=O)c3c(F)cccc3F)c(F)c12	enzyme activity, inhibitor, radiometric	1 µM	remaining activity	99%
CN(C)c1ncnc(-c2ccc3nc(Nc4cc(CN5CCN(C(=O)CC(F)(F)F)CC5)ccn4)[nH]c3c2)c1Cl	cell-free assay, competition with immobilised ligand	1 µM	remaining binding	71%
Cc1ccc(Nc2nccc(N(C)c3ccc4c(C)n(C)nc4c3)n2)cc1S(N)(=O)=O	enzyme activity, inhibitor	10 µM	inhibition	84%
Cc1cc(NC(=O)c2cccc(S(F)(F)(F)(F)F)c2)cc(-n2ccn3nc(-c4cccnc4)cc23)c1	cell-free assay, competition with immobilised ligand	1 µM	remaining binding	100%
COc1cc(Cl)c(C(=O)N[C@@H](CN[C@H]2CC[C@@H](N)CC2)Cc2ccc(C#N)cc2)cc1-c1ccc(CN[C@H](C)c2ccc(C)cc2)o1	enzyme activity, inhibitor	1 µM	remaining activity	87%
